Source: ChEMBL document CHEMBL1914423, “New imidazo[2,1-b]thiazole derivatives: synthesis, in vitro anticancer evaluation, and in silico studies” (Eur J Med Chem, 2011)

Tests used:
Assay type in all cases: functional
[1] = test system: UO-31; test: Anticancer activity against human UO31 cells assessed as cell growth at 10^-5 M after 48 hrs by SRB assay; settings: UO-31, 48 h, read-out: Activity
Outline: (§1)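 NCI-60 single-dose screen: cells in RPMI 1640 with 5% FBS and 2 mM L-glutamine, plated at 5000–40,000 cells/well by doubling time, and preincubated 24 h at 37 °C. Compound given at one concentration from DMSO stock. Cells TCA-fixed and SRB-stained, absorbance at 515 nm. Percent growth relative to time-zero and untreated controls; inhibition % = 100 − growth %.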

[2] = test system: NCI-H322M; test: Anticancer activity against human NCI-H322M cells assessed as cell growth at 10^-5 M after 48 hrs by SRB assay; settings: read-out: Activity
[3] = test system: NCI-H522; test: Anticancer activity against human NCI-H522 cells assessed as cell growth at 10^-5 M after 48 hrs by SRB assay; settings: NCI-H522, 48 h, read-out: Activity
[4] = test system: NCI-H226; test: Anticancer activity against human NCI-H226 cells assessed as cell growth at 10^-5 M after 48 hrs by SRB assay; settings: NCI-H226, 48 h, read-out: Activity
[5] = test system: PC-3; test: Anticancer activity against human PC3 cells assessed as cell growth at 10^-5 M after 48 hrs by SRB assay; settings: PC-3, 48 h, read-out: Activity
[6] = test system: SK-MEL-2; test: Anticancer activity against human SK-MEL-2 cells assessed as cell growth at 10^-5 M after 48 hrs by SRB assay; settings: SK-MEL-2, 48 h, read-out: Activity
[7] = test system: SNB-19; test: Anticancer activity against human SNB19 cells assessed as cell growth at 10^-5 M after 48 hrs by SRB assay; settings: SNB-19, 48 h, read-out: Activity
[8] = test system: HOP-92; test: Anticancer activity against human HOP92 cells assessed as cell growth at 10^-5 M after 48 hrs by SRB assay; settings: HOP-92, 48 h, read-out: Activity
Outline: (§2)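 NCI-60 single-dose screen at one concentration. Cells grown in RPMI 1640 with 5% FBS and 2 mM L-glutamine, plated at 5000–40,000 cells/well, and pre-incubated 24 h at 37 °C in 5% CO2 before DMSO-dissolved drug was added. Cells fixed with TCA, SRB-stained, absorbance read at 515 nm. Percent growth calculated against time-zero and untreated control plates.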

[9] = test system: SF-268; test: Anticancer activity against human SF268 cells assessed as cell growth at 10^-5 M after 48 hrs by SRB assay; settings: SF-268, 48 h, read-out: Activity
[10] = test system: HCC 2998; test: Anticancer activity against human HCC2998 cells assessed as cell growth at 10^-5 M after 48 hrs by SRB assay; settings: HCC 2998, 48 h, read-out: Activity; outline: as §2
[11] = test system: KM12; test: Anticancer activity against human KM12 cells assessed as cell growth at 10^-5 M after 48 hrs by SRB assay; settings: KM12, 48 h, read-out: Activity; outline: as §2
[12] = test system: BT-549; test: Anticancer activity against human BT549 cells assessed as cell growth at 10^-5 M after 48 hrs by SRB assay; settings: BT-549, 48 h, read-out: Activity; outline: as §2
[13] = test system: MDA-MB-435; test: Anticancer activity against human MDA-MB-435 cells assessed as cell growth at 10^-5 M after 48 hrs by SRB assay; settings: MDA-MB-435, 48 h, read-out: Activity
[14] = test system: SN12C; test: Anticancer activity against human SN12C cells assessed as cell growth at 10^-5 M after 48 hrs by SRB assay; settings: read-out: Activity
[15] = test system: MOLT-4; test: Anticancer activity against human MOLT4 cells assessed as cell growth at 10^-5 M after 48 hrs by SRB assay; settings: MOLT-4, 48 h, read-out: Activity
[16] = test system: NCI-H23; test: Anticancer activity against human NCI-H23 cells assessed as cell growth at 10^-5 M after 48 hrs by SRB assay; settings: NCI-H23, 48 h, read-out: Activity
[17] = test system: SW-620; test: Anticancer activity against human SW620 cells assessed as cell growth at 10^-5 M after 48 hrs by SRB assay; settings: SW-620, 48 h, read-out: Activity; outline: as §1
[18] = test system: HCT-116; test: Anticancer activity against human HCT116 cells assessed as cell growth at 10^-5 M after 48 hrs by SRB assay; settings: HCT-116, 48 h, read-out: Activity; outline: as §2
[19] = test system: SF-539; test: Anticancer activity against human SF539 cells assessed as cell growth at 10^-5 M after 48 hrs by SRB assay; settings: SF-539, 48 h, read-out: Activity
[20] = test system: U-251; test: Anticancer activity against human U251 cells assessed as cell growth at 10^-5 M after 48 hrs by SRB assay; settings: U-251, 48 h, read-out: Activity; outline: as §1
[21] = test system: CAKI-1; test: Anticancer activity against human Caki1 cells assessed as cell growth at 10^-5 M after 48 hrs by SRB assay; settings: CAKI-1, 48 h, read-out: Activity; outline: as §2
[22] = test system: RPMI-8226; test: Anticancer activity against human RPMI8226 cells assessed as cell growth at 10^-5 M after 48 hrs by SRB assay; settings: RPMI-8226, 48 h, read-out: Activity
[23] = test system: UACC-257; test: Anticancer activity against human UACC257 cells assessed as cell growth at 10^-5 M after 48 hrs by SRB assay; settings: UACC-257, 48 h, read-out: Activity; outline: as §1
[24] = test system: SK-MEL-28; test: Anticancer activity against human SK-MEL-28 cells assessed as cell growth at 10^-5 M after 48 hrs by SRB assay; settings: SK-MEL-28, 48 h, read-out: Activity
[25] = test system: HCT-15; test: Anticancer activity against human HCT15 cells assessed as cell growth at 10^-5 M after 48 hrs by SRB assay; settings: HCT-15, 48 h, read-out: Activity; outline: as §2
[26] = test system: A498; test: Anticancer activity against human A498 cells assessed as cell growth at 10^-5 M after 48 hrs by SRB assay; settings: A498, 48 h, read-out: Activity; outline: as §2
[27] = test system: OVCAR-5; test: Anticancer activity against human OVCAR5 cells assessed as cell growth at 10^-5 M after 48 hrs by SRB assay; settings: OVCAR-5, 48 h, read-out: Activity
[28] = test system: OVCAR-3; test: Anticancer activity against human OVCAR3 cells assessed as cell growth at 10^-5 M after 48 hrs by SRB assay; settings: OVCAR-3, 48 h, read-out: Activity
[29] = test system: OVCAR-8; test: Anticancer activity against human OVCAR8 cells assessed as cell growth at 10^-5 M after 48 hrs by SRB assay; settings: OVCAR-8, 48 h, read-out: Activity
[30] = test system: UACC-62; test: Anticancer activity against human UACC62 cells assessed as cell growth at 10^-5 M after 48 hrs by SRB assay; settings: UACC-62, 48 h, read-out: Activity; outline: as §1
[31] = test system: RXF 393; test: Anticancer activity against human RXF393 cells assessed as cell growth at 10^-5 M after 48 hrs by SRB assay; settings: RXF 393, 48 h, read-out: Activity

| Compound | growth at 10 µM [1] [%] | growth at 10 µM [2] [%] | growth at 10 µM [3] [%] | growth at 10 µM [4] [%] | growth at 10 µM [5] [%] | growth at 10 µM [6] [%] | growth at 10 µM [7] [%] | growth at 10 µM [8] [%] | growth at 10 µM [9] [%] | growth at 10 µM [10] [%] | growth at 10 µM [11] [%] | growth at 10 µM [12] [%] | growth at 10 µM [13] [%] | growth at 10 µM [14] [%] | growth at 10 µM [15] [%] | growth at 10 µM [16] [%] | growth at 10 µM [17] [%] | growth at 10 µM [18] [%] | growth at 10 µM [19] [%] | growth at 10 µM [20] [%] | other results |
| --- | --- | --- | --- | --- | --- | --- | --- | --- | --- | --- | --- | --- | --- | --- | --- | --- | --- | --- | --- | --- | --- |
| COc1cccc(-c2nc3sccn3c2-c2ccnc(NCCNC(=O)Nc3ccccc3)n2)c1 | 76.1 | 108 | 82.7 | 109 | 84.2 | 99.9 | 103 | 70.9 | 103 | 113 | 92 | 96 | 96.6 | 65.6 | 74.9 | 111 | 77.3 | 52.9 | 43.8 | 108 | growth at 10 µM [21]: 117%; growth at 10 µM [22]: 55.5%; growth at 10 µM [23]: 119%; growth at 10 µM [24]: 108%; growth at 10 µM [25]: 87.8%; growth at 10 µM [26]: 103%; growth at 10 µM [27]: 126%; growth at 10 µM [28]: 109%; growth at 10 µM [29]: 74.7%; growth at 10 µM [30]: 86%; growth at 10 µM [31]: 107% |
| COc1cccc(-c2nc3sccn3c2-c2ccnc(NCCNC(=O)Nc3cccc(C(F)(F)F)c3)n2)c1 | 39.7 | 81.3 | 47.7 | 94.9 | 32.9 | 61.9 | 74.8 | 92.4 | 62.3 | 40.8 | 33.5 | 71.9 | 21.5 | 68.8 | 36.7 | 83.8 | 88.9 | 44.6 | 77.9 | 58.1 | growth at 10 µM [21]: 40%; growth at 10 µM [22]: 20.4%; growth at 10 µM [23]: 69.5%; growth at 10 µM [24]: 78.4%; growth at 10 µM [25]: 45.9%; growth at 10 µM [26]: 61.6%; growth at 10 µM [27]: 103%; growth at 10 µM [28]: 66.3%; growth at 10 µM [29]: 21.3%; growth at 10 µM [30]: 50.5%; growth at 10 µM [31]: 6.3% |
| O=C(NCCNc1nccc(-c2c(-c3cccc(O)c3)nc3sccn23)n1)Nc1ccccc1 | 86.6 | 113 | 57 | 105 | 86.6 | 97.5 | 108 | 90.2 | 79.8 | 94.7 | 68.8 | 96.2 | 31.1 | 64.3 | 65.5 | 114 | 63.3 | 67.5 | 62.4 | 108 | growth at 10 µM [21]: 111%; growth at 10 µM [22]: 58.3%; growth at 10 µM [23]: 46.2%; growth at 10 µM [24]: 57.4%; growth at 10 µM [25]: 92.7%; growth at 10 µM [26]: 99.7%; growth at 10 µM [27]: 114%; growth at 10 µM [28]: 112%; growth at 10 µM [29]: 68.1%; growth at 10 µM [30]: 24.6%; growth at 10 µM [31]: 86.3% |
| O=C(NCCNc1nccc(-c2c(-c3cccc(O)c3)nc3sccn23)n1)Nc1cccc(C(F)(F)F)c1 | 75.2 | 76.8 | -5.9 | 97 | 26.7 | 54.4 | 89.5 | 54.5 | 26.2 | 23 | 14.1 | 41.1 | -3.01 | 70.7 | 59.8 | 96.2 | 30.3 | 56.8 | 98.5 | 81.6 | growth at 10 µM [21]: 90.3%; growth at 10 µM [22]: -4.81%; growth at 10 µM [23]: 25.3%; growth at 10 µM [24]: 48.8%; growth at 10 µM [25]: 84.7%; growth at 10 µM [26]: 111%; growth at 10 µM [27]: 117%; growth at 10 µM [28]: 76.7%; growth at 10 µM [29]: 41.1%; growth at 10 µM [30]: 29.4%; growth at 10 µM [31]: 26.2% |
| COc1cccc(-c2nc3sccn3c2-c2ccnc(NCCNC(=O)c3cc(N4CCOCC4)cc(C(F)(F)F)c3)n2)c1 | 60.2 | 96.6 | 69.5 | 104 | 66.3 | 76.2 | 103 | 59.1 | 85.7 | 98.7 | 83.2 | 81.1 | 62.8 | 89.3 | 60 | 110 | 109 | 75.6 | 101 | 100 | growth at 10 µM [21]: 83%; growth at 10 µM [22]: 39.1%; growth at 10 µM [23]: 89.5%; growth at 10 µM [24]: 88.2%; growth at 10 µM [25]: 88.5%; growth at 10 µM [26]: 86%; growth at 10 µM [27]: 110%; growth at 10 µM [28]: 96.3%; growth at 10 µM [30]: 50.9%; growth at 10 µM [31]: 72.6% |
| O=C(NCCNc1nccc(-c2c(-c3cccc(O)c3)nc3sccn23)n1)c1cccc(C(F)(F)F)c1 | 73.4 | 103 | 48.5 | 88.5 | 67.3 | 62.1 | 116 | 83.8 | 86.7 | 117 | 81 | 88 | 21.7 | 83.2 | 61.5 | 81 | 107 | 74.3 | 100 | 84.8 | growth at 10 µM [21]: 75.6%; growth at 10 µM [22]: 44.2%; growth at 10 µM [23]: 14.3%; growth at 10 µM [24]: 38.5%; growth at 10 µM [25]: 87.8%; growth at 10 µM [26]: 84.5%; growth at 10 µM [27]: 113%; growth at 10 µM [28]: 89.8%; growth at 10 µM [30]: 3.21%; growth at 10 µM [31]: 79.9% |
